Assay results: ChEMBL document CHEMBL3286203, “Reactive oxygen species (ROS) inducible DNA cross-linking agents and their effect on cancer cells and normal lymphocytes” (J Med Chem, 2014)
The source made the active and inactive calls. The calls are words filed in the database; no cut-off is given here.

Experiments:
[1] = tested on: HOP-62; assay: Cytotoxicity against human HOP62 cells after 48 hrs by SRB assay; format: functional; conditions: HOP-62, 48 h
Procedure, shortened: (§1)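 GI50 was determined in the NCI Developmental Therapeutics Program in vitro 60-line cancer screen. Tumour lines were maintained in RPMI 1640 containing 5% FBS and 2 mM L-glutamine. Cells were inoculated at 5000–40 000 cells/well according to each line's doubling time before drug exposure.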

[2] = tested on: NCI-H23; assay: Cytotoxicity against human NCI-H23 cells after 48 hrs by SRB assay; format: functional; conditions: NCI-H23, 48 h
Procedure, shortened: (§2)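 GI50 from the NCI Developmental Therapeutics Program in vitro human tumor cell screen. Cell lines were maintained in RPMI 1640 with 5% fetal bovine serum and 2 mM L-glutamine. They were seeded at 5000–40 000 cells/well, depending on each line's doubling time, then exposed to drug for 48 h at 37 °C, 5% CO2.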

[3] = tested on: NCI-H460; assay: Cytotoxicity against human NCI-H460 cells after 48 hrs by SRB assay; format: functional; conditions: NCI-H460, 48 h; procedure, shortened: as §2
[4] = tested on: HCT-116; assay: Cytotoxicity against human HCT116 cells after 48 hrs by SRB assay; format: functional; conditions: HCT-116, 48 h; procedure, shortened: as §1
[5] = Cytotoxicity against human HCT15 cells after 48 hrs by SRB assay; format: functional; conditions: HCT-15, 48 h; procedure, shortened: as §1
[6] = tested on: HT-29; assay: Cytotoxicity against human HT-29 cells after 48 hrs by SRB assay; format: functional; conditions: HT-29, 48 h; procedure, shortened: as §1
[7] = tested on: SW-620; assay: Cytotoxicity against human SW620 cells after 48 hrs by SRB assay; format: functional; conditions: SW-620, 48 h
Procedure, shortened: (§3)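 GI50 from the NCI-60 DTP human tumour line screen. Lines grown in RPMI 1640 with 5% fetal bovine serum and 2 mM L-glutamine, plated at 5000–40 000 cells/well according to doubling time. Incubated 48 h at 37 °C, 5% CO2.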

[8] = tested on: SF-295; assay: Cytotoxicity against human SF295 cells after 48 hrs by SRB assay; format: functional; conditions: SF-295, 48 h; procedure, shortened: as §2
[9] = tested on: SF-539; assay: Cytotoxicity against human SF539 cells after 48 hrs by SRB assay; format: functional; conditions: SF-539, 48 h; procedure, shortened: as §2
[10] = tested on: SNB-19; assay: Cytotoxicity against human SNB19 cells after 48 hrs by SRB assay; format: functional; conditions: SNB-19, 48 h; procedure, shortened: as §3
[11] = tested on: U-251; assay: Cytotoxicity against human U251 cells after 48 hrs by SRB assay; format: functional; conditions: U-251, 48 h; procedure, shortened: as §3
[12] = tested on: Malme-3M; assay: Cytotoxicity against human MALME-3M cells after 48 hrs by SRB assay; format: functional; procedure, shortened: as §1
[13] = tested on: M14; assay: Cytotoxicity against human M14 cells after 48 hrs by SRB assay; format: functional; conditions: M14, 48 h; procedure, shortened: as §1
[14] = tested on: MDA-MB-435; assay: Cytotoxicity against human MDA-MB-435 cells after 48 hrs by SRB assay; format: functional; conditions: MDA-MB-435, 48 h; procedure, shortened: as §2
[15] = tested on: SK-MEL-2; assay: Cytotoxicity against human SK-MEL-2 cells after 48 hrs by SRB assay; format: functional; conditions: SK-MEL-2, 48 h; procedure, shortened: as §2
[16] = tested on: SK-MEL-5; assay: Cytotoxicity against human SK-MEL-5 cells after 48 hrs by SRB assay; format: functional; conditions: SK-MEL-5, 48 h; procedure, shortened: as §2
[17] = Cytotoxicity against human UACC257 cells after 48 hrs by SRB assay; format: functional; conditions: UACC-257, 48 h; procedure, shortened: as §3
[18] = Cytotoxicity against human UACC62 cells after 48 hrs by SRB assay; format: functional; conditions: UACC-62, 48 h; procedure, shortened: as §3
[19] = Cytotoxicity against human OVCAR3 cells after 48 hrs by SRB assay; format: functional; conditions: OVCAR-3, 48 h; procedure, shortened: as §2
[20] = Cytotoxicity against human OVCAR8 cells after 48 hrs by SRB assay; format: functional; conditions: OVCAR-8, 48 h; procedure, shortened: as §2
[21] = tested on: 786-0; assay: Cytotoxicity against human 786-0 cells after 48 hrs by SRB assay; format: functional; conditions: 786-0, 48 h; procedure, shortened: as §1
[22] = tested on: A498; assay: Cytotoxicity against human A498 cells after 48 hrs by SRB assay; format: functional; conditions: A498, 48 h; procedure, shortened: as §1
[23] = tested on: ACHN; assay: Cytotoxicity against human ACHN cells after 48 hrs by SRB assay; format: functional; procedure, shortened: as §1
[24] = tested on: RXF 393; assay: Cytotoxicity against human RXF393 cells after 48 hrs by SRB assay; format: functional; conditions: RXF 393, 48 h; procedure, shortened: as §2
[25] = tested on: TK-10; assay: Cytotoxicity against human TK10 cells after 48 hrs by SRB assay; format: functional; conditions: TK-10, 48 h; procedure, shortened: as §3
[26] = Cytotoxicity against human UO31 cells after 48 hrs by SRB assay; format: functional; conditions: UO-31, 48 h; procedure, shortened: as §3
[27] = tested on: PC-3; assay: Cytotoxicity against human PC3 cells after 48 hrs by SRB assay; format: functional; conditions: PC-3, 48 h; procedure, shortened: as §2
[28] = tested on: DU-145; assay: Cytotoxicity against human DU145 cells after 48 hrs by SRB assay; format: functional; conditions: DU-145, 48 h; procedure, shortened: as §1
[29] = tested on: MCF7; assay: Cytotoxicity against human MCF7 cells after 48 hrs by SRB assay; format: functional; conditions: MCF7, 48 h; procedure, shortened: as §1
[30] = tested on: MDA-MB-231; assay: Cytotoxicity against human MDA-MB-231 cells after 48 hrs by SRB assay; format: functional; conditions: MDA-MB-231, 48 h; procedure, shortened: as §2
[31] = tested on: BT-549; assay: Cytotoxicity against human BT549 cells after 48 hrs by SRB assay; format: functional; conditions: BT-549, 48 h; procedure, shortened: as §1
[32] = tested on: MDA-MB-468; assay: Cytotoxicity against human MDA-MB-468 cells after 48 hrs by SRB assay; format: functional; conditions: MDA-MB-468, 48 h; procedure, shortened: as §2
[33] = Induction of [32P]-labeled 49-mer oligonucleotide duplex DNA 12 interstrand cross-linking (unknown origin) at purine nucleotide site using compound radiolabeled at 5' of 12b in phosphate buffer at pH 7 at 90 degC after 30 mins by PAGE
[34] = Induction of [32P]-labeled 49-mer oligonucleotide duplex DNA 12 interstrand cross-linking (unknown origin) at purine nucleotide site using compound radiolabeled at 5' of 12a at 90 deg C after 30 mins by PAGE in presence of piperidine
Procedure, shortened: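 Cross-linked duplex, with strand 12a 32P-labelled at the 5′ end, heated at 90 °C either in phosphate buffer pH 7.0 or in 1.0 M piperidine. Cleavage sites were assigned by denaturing PAGE against G + A sequencing and Fe·EDTA markers.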

[35] = Induction of [32P]-labeled 49-mer oligonucleotide duplex DNA 12 interstrand cross-linking (unknown origin) at purine nucleotide site using compound radiolabeled at 5' of 12b at 90 deg C after 30 mins by PAGE in presence of piperidine
[36] = Induction of [32P]-labeled 49-mer oligonucleotide duplex DNA 12 interstrand cross-linking (unknown origin) at purine nucleotide site using compound radiolabeled at 3' of 12a at 90 deg C after 30 mins by PAGE in presence of piperidine
[37] = tested on: CCRF-CEM; assay: Cytotoxicity against human CCRF-CEM cells after 48 hrs by SRB assay; format: functional; procedure, shortened: as §1
[38] = tested on: HL-60(TB); assay: Cytotoxicity against human HL-60(TB) cells after 48 hrs by SRB assay; format: functional; conditions: HL-60, 48 h; procedure, shortened: as §1
[39] = tested on: K562; assay: Cytotoxicity against human K562 cells after 48 hrs by SRB assay; format: functional; conditions: K562, 48 h; procedure, shortened: as §1
[40] = tested on: MOLT-4; assay: Cytotoxicity against human MOLT4 cells after 48 hrs by SRB assay; format: functional; conditions: MOLT-4, 48 h; procedure, shortened: as §2
[41] = tested on: SR; assay: Cytotoxicity against human SR cells after 48 hrs by SRB assay; format: functional; procedure, shortened: as §3
[42] = Cytotoxicity against human EKVX cells after 48 hrs by SRB assay; format: functional; procedure, shortened: as §1

CC1(C)OB(c2ccc(N(CCCl)CCBr)cc2)OC1(C)C
GI50 [1]: 10.9 µM
GI50 [2]: 5.38 µM
GI50 [3]: 0.42 µM
GI50 [4]: 13.9 µM
GI50 [5]: 17.1 µM
GI50 [6]: 18.8 µM
GI50 [7]: 13.9 µM
GI50 [8]: 2.64 µM
GI50 [9]: 6.37 µM
GI50 [10]: 10.6 µM
GI50 [11]: 5.07 µM
GI50 [12]: 18.4 µM
GI50 [13]: 7.86 µM
GI50 [14]: 16.5 µM
GI50 [15]: 20.8 µM
GI50 [16]: 13.7 µM
GI50 [17]: 13.4 µM
GI50 [18]: 9.38 µM
GI50 [19]: 15 µM
GI50 [20]: 11.9 µM
GI50 [21]: 8.95 µM
GI50 [22]: 5.87 µM
GI50 [23]: 3.4 µM
GI50 [24]: 10.4 µM
GI50 [25]: 22.6 µM
GI50 [26]: 6.51 µM
GI50 [27]: 17.7 µM
GI50 [28]: 6.69 µM
GI50 [29]: 5.03 µM
GI50 [30]: 22.8 µM
GI50 [31]: 12.1 µM
GI50 [32]: 1.49 µM
Activity [33]: Active
Activity [34]: Active
Activity [35]: Active
Activity [36]: Active
GI50 [37]: 5.03 µM
GI50 [38]: 5.11 µM
GI50 [39]: 22.6 µM
GI50 [40]: 3.69 µM
GI50 [41]: 0.66 µM
GI50 [42]: 22.5 µM

CC1(C)OB(c2ccc(N(CCCl)CCOS(C)(=O)=O)cc2)OC1(C)C
GI50 [1]: 8.85 µM
GI50 [2]: 4.7 µM
GI50 [3]: 0.49 µM
GI50 [4]: 11.1 µM
GI50 [5]: 13.5 µM
GI50 [6]: 14.6 µM
GI50 [7]: 11.9 µM
GI50 [8]: 2.99 µM
GI50 [9]: 4.83 µM
GI50 [10]: 10.2 µM
GI50 [11]: 0.7 µM
GI50 [12]: 14 µM
GI50 [13]: 5.68 µM
GI50 [14]: 15.3 µM
GI50 [15]: 21.5 µM
GI50 [16]: 12.8 µM
GI50 [17]: 13 µM
GI50 [18]: 5.83 µM
GI50 [19]: 13.4 µM
GI50 [20]: 8.2 µM
GI50 [21]: 6.55 µM
GI50 [22]: 8.59 µM
GI50 [23]: 3.03 µM
GI50 [24]: 5.71 µM
GI50 [25]: 18 µM
GI50 [26]: 6.18 µM
GI50 [27]: 15.1 µM
GI50 [28]: 4.52 µM
GI50 [29]: 4.44 µM
GI50 [30]: 22.1 µM
GI50 [31]: 12 µM
GI50 [32]: 1.07 µM
Activity [33]: Active
Activity [34]: Active
Activity [35]: Active
Activity [36]: Active
GI50 [37]: 4.01 µM
GI50 [38]: 3.88 µM
GI50 [39]: 19 µM
GI50 [40]: 3.74 µM
GI50 [41]: 0.63 µM
GI50 [42]: 24.5 µM
